pIC50, pKi: −log10 of the molar value. Square brackets hold non-standard residues; d marks the D form. Peptide text beside a SMILES is read from it. * marks the point of attachment. NH(4-amidinobenzyl) = N=C(N)c1ccc(CN*)cc1
Assays:
[1] = species on record: Homo sapiens; experiment: Selectivity index, ratio of Ki for recombinant human furin expressed in drosophila S2 cells to Ki for recombinant human PACE4 expressed in drosophila S2 cells; format: cell-based
Procedure, shortened: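 Ratio Ki(furin)/Ki(PACE4). […] PACE4 buffer was BisTris pH 6.5; furin buffer was HEPES pH 7.5, or BisTris pH 6.5 for His peptides. Ki fitted by Morrison equation from three independent experiments.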

[2] = tested on: LNCaP; experiment: Antiproliferative activity against human LNCAP cells assessed as reduction in metabolic activity after 72 hrs by MTT assay; format: functional, cell-based
Procedure, shortened: (§1)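 Cells kept at 37°C, 5% CO2 in RPMI 1640 (DU145 with 5% FBS, 1500 cells/well; LNCaP with 10% FBS, 2500 cells/well) on poly-L-lysine coated plates. Peptides added 24 h after plating in fresh serum medium at 0, 1, 10, 25, 50, 75, 100, 250 µM for 72 h. MTT 1 mg/mL final for 4 h; formazan dissolved in 2-propanol HCl. Signal normalised to water vehicle; IC50 from dose-response curves.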

[3] = tested on: DU-145; experiment: Antiproliferative activity against human DU145 cells assessed as reduction in metabolic activity after 72 hrs by MTT assay; format: functional, cell-based; conditions: DU-145, 72 h; procedure, shortened: as §1
[4] = biological target: Furin (Homo sapiens, UniProt P09958); experiment: Inhibition of recombinant human furin expressed in drosophila S2 cells using pyrGlu-Arg-Thr-Lys-Arg-7-amido-4-methylcoumarin as substrate after 60 mins by spectrofluorometry method; format: cell-based
Chain of Furin (P09958 whole entry): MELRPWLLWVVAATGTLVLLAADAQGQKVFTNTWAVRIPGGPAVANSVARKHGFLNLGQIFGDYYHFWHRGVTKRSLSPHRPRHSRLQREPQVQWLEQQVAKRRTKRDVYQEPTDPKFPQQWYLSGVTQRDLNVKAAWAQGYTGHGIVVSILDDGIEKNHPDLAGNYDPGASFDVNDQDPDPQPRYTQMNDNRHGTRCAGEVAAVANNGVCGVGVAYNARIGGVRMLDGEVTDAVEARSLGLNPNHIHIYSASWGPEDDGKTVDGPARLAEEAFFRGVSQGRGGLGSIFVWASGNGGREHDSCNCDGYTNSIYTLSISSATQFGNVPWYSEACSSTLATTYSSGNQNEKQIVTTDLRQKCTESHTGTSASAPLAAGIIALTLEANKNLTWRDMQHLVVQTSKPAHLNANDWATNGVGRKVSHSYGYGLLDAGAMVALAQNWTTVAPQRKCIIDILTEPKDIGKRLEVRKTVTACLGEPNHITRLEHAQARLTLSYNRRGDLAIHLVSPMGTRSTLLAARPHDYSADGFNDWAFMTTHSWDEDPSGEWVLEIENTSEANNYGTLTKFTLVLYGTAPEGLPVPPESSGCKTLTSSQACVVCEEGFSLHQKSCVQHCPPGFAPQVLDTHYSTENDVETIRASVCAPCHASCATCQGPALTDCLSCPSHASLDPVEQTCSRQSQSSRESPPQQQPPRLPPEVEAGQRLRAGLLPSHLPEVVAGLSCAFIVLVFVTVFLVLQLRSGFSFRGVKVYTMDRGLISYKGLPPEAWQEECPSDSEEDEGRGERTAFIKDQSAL
Procedure, shortened: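 Human recombinant purified furin at 2 units/100 µL (0.54 nM), in 100 mM HEPES pH 7.5, 1 mM CaCl2, 1 mM β-mercaptoethanol, 1.8 mg/mL BSA. His-containing peptides run instead in 20 mM BisTris pH 6.5 with the same additives. Substrate 100 µM, KM 5.04 µM. Inhibitor 1 nM to 10 µM; 60 min at 37°C. Fluorescence ex 370 / em 460 nm. Ki by Morrison equation; triplicate experiments, mean ± SD.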

[5] = biological target: T1, Proprotein convertase subtilisin/kexin type 6 (Homo sapiens, UniProt P29122); experiment: Inhibition of recombinant human PACE4 expressed in drosophila S2 cells using pyrGlu-Arg-Thr-Lys-Arg-7-amido-4-methylcoumarin as substrate after 60 mins by spectrofluorometry method; format: cell-based
T1 sequence (P29122 whole entry): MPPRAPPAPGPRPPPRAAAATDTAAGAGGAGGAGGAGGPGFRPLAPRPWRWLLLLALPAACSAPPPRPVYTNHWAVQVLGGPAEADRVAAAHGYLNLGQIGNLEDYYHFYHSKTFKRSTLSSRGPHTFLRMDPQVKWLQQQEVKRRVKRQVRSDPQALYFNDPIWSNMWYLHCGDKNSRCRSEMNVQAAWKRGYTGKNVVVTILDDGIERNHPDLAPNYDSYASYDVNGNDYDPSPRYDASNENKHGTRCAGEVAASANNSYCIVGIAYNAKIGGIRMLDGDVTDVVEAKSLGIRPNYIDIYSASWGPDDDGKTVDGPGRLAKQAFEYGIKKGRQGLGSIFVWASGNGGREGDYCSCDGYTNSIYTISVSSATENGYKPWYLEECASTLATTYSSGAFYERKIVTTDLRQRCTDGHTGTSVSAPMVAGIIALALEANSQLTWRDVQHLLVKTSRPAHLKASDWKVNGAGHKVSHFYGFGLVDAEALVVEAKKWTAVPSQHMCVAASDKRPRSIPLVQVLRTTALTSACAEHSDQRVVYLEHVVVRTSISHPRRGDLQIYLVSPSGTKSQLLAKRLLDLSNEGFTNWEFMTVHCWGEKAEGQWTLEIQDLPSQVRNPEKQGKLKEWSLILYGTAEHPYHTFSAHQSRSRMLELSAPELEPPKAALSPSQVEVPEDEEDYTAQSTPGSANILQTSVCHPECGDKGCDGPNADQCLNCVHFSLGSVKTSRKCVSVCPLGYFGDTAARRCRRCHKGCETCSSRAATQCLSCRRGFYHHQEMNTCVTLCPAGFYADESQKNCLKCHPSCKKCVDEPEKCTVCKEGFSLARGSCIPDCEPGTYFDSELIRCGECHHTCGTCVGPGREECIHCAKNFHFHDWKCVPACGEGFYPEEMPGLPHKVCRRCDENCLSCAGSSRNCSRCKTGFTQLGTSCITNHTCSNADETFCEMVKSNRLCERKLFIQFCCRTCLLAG
Procedure, shortened: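 Human recombinant purified PACE4 at 2 units/100 µL (20.18 nM), in 20 mM BisTris pH 6.5, 1 mM CaCl2, 1.8 mg/mL BSA. Substrate 100 µM, KM 4.035 µM. Inhibitor 1 nM to 10 µM; 60 min at 37°C. Fluorescence ex 370 / em 460 nm. Ki by Morrison tight-binding equation; three independent experiments, mean ± SD.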

## CC(=O)N[C@@H](Cc1ccccc1)C(=O)N[C@@H](CC(C)C)C(=O)N[C@@H](CC(C)C)C(=O)N[C@@H](CC(C)C)C(=O)N[C@@H](CCCNC(=N)N)C(=O)N[C@H](C(=O)N[C@@H](CCCCN)C(=O)NCc1ccc(C(=N)N)cc1)C(C)C (Ac-FLLLRVK-{NH(4-amidinobenzyl)})
[1]
  Ratio Ki: 1
[2]
  pIC50: 4.39
[3]
  pIC50: 4.52
[4]
  pKi: 8.05
[5]
  pKi: 8.05

## CC(=O)N[C@@H](CC(C)C)C(=O)N[C@@H](CC(C)C)C(=O)N[C@@H](Cc1ccccc1)C(=O)N[C@@H](CC(C)C)C(=O)N[C@@H](CCCNC(=N)N)C(=O)N[C@H](C(=O)N[C@@H](CCCCN)C(=O)NCc1ccc(C(=N)N)cc1)C(C)C (Ac-LLFLRVK-{NH(4-amidinobenzyl)})
[1]
  Ratio Ki: 0.3
[2]
  pIC50: 4.40
[3]
  pIC50: 4.42
[4]
  pKi: 8.30
[5]
  pKi: 7.80

## CC(=O)N[C@H](C(=O)N[C@@H](CC(C)C)C(=O)N[C@@H](CC(C)C)C(=O)N[C@@H](CC(C)C)C(=O)N[C@@H](CCCNC(=N)N)C(=O)N[C@H](C(=O)N[C@@H](CCCCN)C(=O)NCc1ccc(C(=N)N)cc1)C(C)C)C(C)C (Ac-VLLLRVK-{NH(4-amidinobenzyl)})
[1]
  Ratio Ki: 0.8
[2]
  pIC50: 4.15
[3]
  pIC50: 4.12
[4]
  pKi: 8.40
[5]
  pKi: 8.30

## CC(=O)N[C@@H](CCC(N)=O)C(=O)N[C@@H](CC(C)C)C(=O)N[C@@H](CC(C)C)C(=O)N[C@@H](CC(C)C)C(=O)N[C@@H](CCCNC(=N)N)C(=O)N[C@H](C(=O)N[C@@H](CCCCN)C(=O)NCc1ccc(C(=N)N)cc1)C(C)C (Ac-QLLLRVK-{NH(4-amidinobenzyl)})
[1]
  Ratio Ki: 1
[2]
  pIC50: < 3.60
[3]
  pIC50: 3.82
[4]
  pKi: 8.52
[5]
  pKi: 8.52

## CC[C@H](C)[C@H](NC(=O)[C@H](CC(C)C)NC(=O)[C@H](CC(C)C)NC(=O)[C@H](CC(C)C)NC(C)=O)C(=O)N[C@@H](CCCNC(=N)N)C(=O)N[C@H](C(=O)N[C@@H](CCCCN)C(=O)NCc1ccc(C(=N)N)cc1)C(C)C (Ac-LLLIRVK-{NH(4-amidinobenzyl)})
[1]
  Ratio Ki: 3.4
[2]
  pIC50: 4.55
[3]
  pIC50: 4.30
[4]
  pKi: 7.57
[5]
  pKi: 8.10

## CC[C@H](C)[C@H](NC(=O)[C@H](CC(C)C)NC(=O)[C@@H](CC(C)C)NC(C)=O)C(=O)N[C@H](C(=O)N[C@@H](CCCNC(=N)N)C(=O)N[C@H](C(=O)N[C@@H](CCCCN)C(=O)NCc1ccc(C(=N)N)cc1)C(C)C)[C@@H](C)CC
[1]
  Ratio Ki: 0.8
[2]
  pIC50: 4.22
[3]
  pIC50: 4.43
[4]
  pKi: 7.93
[5]
  pKi: 7.85

## CC(=O)N[C@@H](CC(=O)O)C(=O)N[C@@H](CC(C)C)C(=O)N[C@@H](CC(C)C)C(=O)N[C@@H](CC(C)C)C(=O)N[C@@H](CCCNC(=N)N)C(=O)N[C@H](C(=O)N[C@@H](CCCCN)C(=O)NCc1ccc(C(=N)N)cc1)C(C)C (Ac-DLLLRVK-{NH(4-amidinobenzyl)})
[1]
  Ratio Ki: 0.7
[2]
  pIC50: 4.40
[3]
  pIC50: 4.05
[4]
  pKi: 8.10
[5]
  pKi: 7.92

## CC(=O)N[C@@H](CC(C)C)C(=O)N[C@@H](CC(C)C)C(=O)N[C@@H](CC(C)C)C(=O)N[C@H](C(=O)N[C@@H](CCCNC(=N)N)C(=O)N[C@H](C(=O)N[C@@H](CCCCN)C(=O)NCc1ccc(C(=N)N)cc1)C(C)C)C(C)C (Ac-LLLVRVK-{NH(4-amidinobenzyl)})
[1]
  Ratio Ki: 1.9
[2]
  pIC50: 4.22
[3]
  pIC50: 4.35
[4]
  pKi: 8.40
[5]
  pKi: 8.68

## CC(=O)N[C@@H](CC(C)C)C(=O)N[C@@H](Cc1c[nH]c2ccccc12)C(=O)N[C@@H](CC(C)C)C(=O)N[C@@H](CC(C)C)C(=O)N[C@@H](CCCNC(=N)N)C(=O)N[C@H](C(=O)N[C@@H](CCCCN)C(=O)NCc1ccc(C(=N)N)cc1)C(C)C (Ac-LWLLRVK-{NH(4-amidinobenzyl)})
[1]
  Ratio Ki: 1.6
[2]
  pIC50: 4.30
[3]
  pIC50: 4.46
[4]
  pKi: 7.89
[5]
  pKi: 8.10

## CC(=O)N[C@@H](Cc1ccc(O)cc1)C(=O)N[C@@H](CC(C)C)C(=O)N[C@@H](CC(C)C)C(=O)N[C@@H](CC(C)C)C(=O)N[C@@H](CCCNC(=N)N)C(=O)N[C@H](C(=O)N[C@@H](CCCCN)C(=O)NCc1ccc(C(=N)N)cc1)C(C)C (Ac-YLLLRVK-{NH(4-amidinobenzyl)})
[1]
  Ratio Ki: 0.6
[2]
  pIC50: 3.80
[3]
  pIC50: 4.64
[4]
  pKi: 8.40
[5]
  pKi: 8.21

## CC[C@H](C)[C@H](NC(=O)[C@H](CC(C)C)NC(=O)[C@H](CC(C)C)NC(C)=O)C(=O)N[C@@H](CC(C)C)C(=O)N[C@@H](CCCNC(=N)N)C(=O)N[C@H](C(=O)N[C@@H](CCCCN)C(=O)NCc1ccc(C(=N)N)cc1)C(C)C (Ac-LLILRVK-{NH(4-amidinobenzyl)})
[1]
  Ratio Ki: 3
[2]
  pIC50: 4.10
[3]
  pIC50: 4.49
[4]
  pKi: 7.52
[5]
  pKi: 8.00

## CC(=O)N[C@@H](CO)C(=O)N[C@@H](CC(C)C)C(=O)N[C@@H](CC(C)C)C(=O)N[C@@H](CC(C)C)C(=O)N[C@@H](CCCNC(=N)N)C(=O)N[C@H](C(=O)N[C@@H](CCCCN)C(=O)NCc1ccc(C(=N)N)cc1)C(C)C (Ac-SLLLRVK-{NH(4-amidinobenzyl)})
[1]
  Ratio Ki: 0.7
[2]
  pIC50: < 3.60
[3]
  pIC50: 4.00
[4]
  pKi: 8.40
[5]
  pKi: 8.22

## CC[C@H](C)[C@H](NC(C)=O)C(=O)N[C@@H](CC(C)C)C(=O)N[C@@H](CC(C)C)C(=O)N[C@@H](CC(C)C)C(=O)N[C@@H](CCCNC(=N)N)C(=O)N[C@H](C(=O)N[C@@H](CCCCN)C(=O)NCc1ccc(C(=N)N)cc1)C(C)C (Ac-ILLLRVK-{NH(4-amidinobenzyl)})
[1]
  Ratio Ki: 1
[2]
  pIC50: 4.40
[3]
  pIC50: 4.57
[4]
  pKi: 8.30
[5]
  pKi: 8.30

## CC(=O)N[C@@H](CCC(=O)O)C(=O)N[C@@H](CC(C)C)C(=O)N[C@@H](CC(C)C)C(=O)N[C@@H](CC(C)C)C(=O)N[C@@H](CCCNC(=N)N)C(=O)N[C@H](C(=O)N[C@@H](CCCCN)C(=O)NCc1ccc(C(=N)N)cc1)C(C)C (Ac-ELLLRVK-{NH(4-amidinobenzyl)})
[1]
  Ratio Ki: 0.9
[2]
  pIC50: 3.92
[3]
  pIC50: 3.82
[4]
  pKi: 8.15
[5]
  pKi: 8.10

## CC(=O)N[C@H](C(=O)N[C@@H](CC(C)C)C(=O)N[C@@H](CC(C)C)C(=O)N[C@@H](CC(C)C)C(=O)N[C@@H](CCCNC(=N)N)C(=O)N[C@H](C(=O)N[C@@H](CCCCN)C(=O)NCc1ccc(C(=N)N)cc1)C(C)C)[C@@H](C)O (Ac-TLLLRVK-{NH(4-amidinobenzyl)})
[1]
  Ratio Ki: 0.6
[2]
  pIC50: 3.96
[3]
  pIC50: 3.85
[4]
  pKi: 8.62
[5]
  pKi: 8.40

## CC[C@H](C)[C@H](NC(=O)[C@H](CC(C)C)NC(=O)[C@H](CC(C)C)NC(C)=O)C(=O)N[C@H](C(=O)N[C@@H](CCCNC(=N)N)C(=O)N[C@H](C(=O)N[C@@H](CCCCN)C(=O)NCc1ccc(C(=N)N)cc1)C(C)C)[C@@H](C)CC
[1]
  Ratio Ki: 0.8
[2]
  pIC50: 4.52
[3]
  pIC50: 4.70
[4]
  pKi: 8.09
[5]
  pKi: 8.01

## CC(=O)N[C@H](CC(C)C)C(=O)N[C@@H](CC(C)C)C(=O)N[C@@H](CC(C)C)C(=O)N[C@@H](CC(C)C)C(=O)N[C@@H](CCCNC(=N)N)C(=O)N[C@H](C(=O)N[C@@H](CCCCN)C(=O)NCc1ccc(C(=N)N)cc1)C(C)C (Ac-[dL]LLLRVK-{NH(4-amidinobenzyl)})
[1]
  Ratio Ki: 2
[2]
  pIC50: 4.40
[3]
  pIC50: 4.60
[4]
  pKi: 8.01
[5]
  pKi: 8.31
